In ChEMBL document CHEMBL5712920, “The histone methyltransferase inhibitor A-366 enhances hemoglobin expression in erythroleukemia cells upon co-exposure with chemical inducers in culture” (J Biol Res (Thessalon), 2021):

Key:
[1] = Cytotoxicity against mouse FLC clone 745 cells assessed as reduction in cell viability measured after 48 hrs by Neubauer chamber based microscopic analysis; format: toxicity
[2] = Cytotoxicity against HMBA-stiumulated mouse FLC clone 745 cells assessed as cell viability measured after 48 hrs by Neubauer chamber based microscopic analysis (reference value: 50.563%); format: toxicity; settings: HMBA-stimulated FLC clone 745 cells, read-out: Activity
[3] = biological target: Protein arginine N-methyltransferase 3 (Mus musculus) (UniProt Q922H1); assay: Inhibition of PRMT3 in HMBA-stiumulated mouse FLC clone 745 cells assessed as increase in erythroid differentiation at IC50 concentration measured after 72 hrs by benzidine-H2O2 based assay (reference value: 69.6%); format: cell-based
[4] = biological target: Protein arginine N-methyltransferase 3 (Mus musculus) (UniProt Q922H1); assay: Inhibition of PRMT3 in HMBA-stiumulated mouse FLC clone 745 cells assessed as increase in erythroid differentiation at IC50 concentration measured after 96 hrs by benzidine-H2O2 based assay (reference value: 79.45%); format: cell-based
[5] = biological target: Histone-lysine N-methyltransferase, H3 lysine-79 specific (Mus musculus) (UniProt F7CVL0); assay: Inhibition of DOT1L in HMBA-stiumulated mouse FLC clone 745 cells assessed as increase in erythroid differentiation at IC50 concentration measured after 72 hrs by benzidine-H2O2 based assay (reference value: 69.6%); format: cell-based
[6] = biological target: Histone-lysine N-methyltransferase, H3 lysine-79 specific (Mus musculus) (UniProt F7CVL0); assay: Inhibition of DOT1L in HMBA-stiumulated mouse FLC clone 745 cells assessed as increase in erythroid differentiation at IC50 concentration measured after 96 hrs by benzidine-H2O2 based assay (reference value: 79.45%); format: cell-based
[7] = biological target: Histone-lysine N-methyltransferase EZH2 (Mus musculus) (UniProt Q61188); assay: Inhibition of EZH2 in HMBA-stiumulated mouse FLC clone 745 cells assessed as increase in erythroid differentiation at IC50 concentration measured after 72 hrs by benzidine-H2O2 based assay (reference value: 69.6%); format: cell-based
[8] = biological target: Histone-lysine N-methyltransferase EZH2 (Mus musculus) (UniProt Q61188); assay: Inhibition of EZH2 in HMBA-stiumulated mouse FLC clone 745 cells assessed as increase in erythroid differentiation at IC50 concentration measured after 96 hrs by benzidine-H2O2 based assay (reference value: 79.45%); format: cell-based
[9] = biological target: Histone-lysine N-methyltransferase KMT5B (Mus musculus) (UniProt Q3U8K7); assay: Inhibition of SUV420H1 in HMBA-stiumulated mouse FLC clone 745 cells assessed as increase in erythroid differentiation at IC50 concentration measured after 72 hrs by benzidine-H2O2 based assay (reference value: 69.6%); format: cell-based
[10] = biological target: Histone-lysine N-methyltransferase KMT5B (Mus musculus) (UniProt Q3U8K7); assay: Inhibition of SUV420H1 in HMBA-stiumulated mouse FLC clone 745 cells assessed as increase in erythroid differentiation at IC50 concentration measured after 96 hrs by benzidine-H2O2 based assay (reference value: 79.45%); format: cell-based
FLC clone 745 = assay: Cytotoxicity against mouse FLC clone 745 cells assessed as reduction in cell viability at IC50 concentration measured up to 96 hrs by Neubauer chamber based microscopic analysis; format: toxicity; settings: flc clone 745, 96 h
Outline: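 MEL-745 cells treated continuously with compound at its previously determined 48 h IC50, without inducer, for up to 96 h. Total cell number counted daily in a Neubauer chamber. Final DMSO ≤0.2% v/v.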

[11] = Inhibition of G9a/GLP in HMBA-stiumulated mouse FLC clone 745 cells assessed as increase in erythroid differentiation at IC50 concentration measured after 72 hrs by benzidine-H2O2 based assay (reference value: 69.6%); settings: condition erythroleukemia
[12] = Inhibition of G9a/GLP in HMBA-stiumulated mouse FLC clone 745 cells assessed as increase in erythroid differentiation at IC50 concentration measured after 96 hrs by benzidine-H2O2 based assay (reference value: 79.45%); settings: condition erythroleukemia
[13] = biological target: N-lysine methyltransferase SMYD2 (Mus musculus) (UniProt Q8R5A0); assay: Inhibition of SMYD2 in HMBA-stiumulated mouse FLC clone 745 cells assessed as increase in erythroid differentiation at IC50 concentration measured after 72 hrs by benzidine-H2O2 based assay (reference value: 69.6%); format: cell-based
[14] = biological target: N-lysine methyltransferase SMYD2 (Mus musculus) (UniProt Q8R5A0); assay: Inhibition of SMYD2 in HMBA-stiumulated mouse FLC clone 745 cells assessed as increase in erythroid differentiation at IC50 concentration measured after 96 hrs by benzidine-H2O2 based assay (reference value: 79.45%); format: cell-based

Sequence of Histone-lysine N-methyltransferase EZH2 (Mus musculus) (Q61188 whole entry): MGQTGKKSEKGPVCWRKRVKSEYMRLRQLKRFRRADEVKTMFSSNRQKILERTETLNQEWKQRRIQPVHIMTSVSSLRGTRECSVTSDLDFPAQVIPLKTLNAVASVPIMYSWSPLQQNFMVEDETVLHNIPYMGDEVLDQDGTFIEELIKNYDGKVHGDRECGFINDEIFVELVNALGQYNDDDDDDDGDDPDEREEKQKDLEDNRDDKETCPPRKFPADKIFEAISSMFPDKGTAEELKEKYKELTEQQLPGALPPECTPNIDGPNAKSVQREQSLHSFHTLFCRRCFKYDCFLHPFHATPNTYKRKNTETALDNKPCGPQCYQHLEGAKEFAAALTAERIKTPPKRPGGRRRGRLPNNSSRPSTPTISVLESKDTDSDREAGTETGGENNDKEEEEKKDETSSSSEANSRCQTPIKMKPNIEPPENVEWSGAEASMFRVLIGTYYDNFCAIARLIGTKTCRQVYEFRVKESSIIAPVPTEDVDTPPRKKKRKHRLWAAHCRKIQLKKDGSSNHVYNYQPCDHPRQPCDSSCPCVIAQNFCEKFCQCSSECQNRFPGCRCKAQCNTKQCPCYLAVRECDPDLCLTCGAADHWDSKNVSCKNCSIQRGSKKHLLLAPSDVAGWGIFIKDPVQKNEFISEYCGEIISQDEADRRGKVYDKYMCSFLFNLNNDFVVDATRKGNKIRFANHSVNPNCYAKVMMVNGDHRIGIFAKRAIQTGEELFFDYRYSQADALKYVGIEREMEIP
Sequence of N-lysine methyltransferase SMYD2 (Mus musculus) (Q8R5A0 whole entry): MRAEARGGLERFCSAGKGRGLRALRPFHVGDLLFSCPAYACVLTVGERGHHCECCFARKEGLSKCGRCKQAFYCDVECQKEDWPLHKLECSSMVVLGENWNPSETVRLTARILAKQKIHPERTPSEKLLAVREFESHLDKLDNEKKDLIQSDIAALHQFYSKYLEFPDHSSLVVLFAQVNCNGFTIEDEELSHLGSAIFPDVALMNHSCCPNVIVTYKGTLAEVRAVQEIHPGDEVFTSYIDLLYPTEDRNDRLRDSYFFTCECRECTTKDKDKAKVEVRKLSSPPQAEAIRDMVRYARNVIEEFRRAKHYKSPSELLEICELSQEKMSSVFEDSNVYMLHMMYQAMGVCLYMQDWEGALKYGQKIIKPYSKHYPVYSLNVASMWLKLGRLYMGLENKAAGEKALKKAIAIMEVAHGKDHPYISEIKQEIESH
Sequence of Histone-lysine N-methyltransferase, H3 lysine-79 specific (Mus musculus) (F7CVL0 as listed by the source): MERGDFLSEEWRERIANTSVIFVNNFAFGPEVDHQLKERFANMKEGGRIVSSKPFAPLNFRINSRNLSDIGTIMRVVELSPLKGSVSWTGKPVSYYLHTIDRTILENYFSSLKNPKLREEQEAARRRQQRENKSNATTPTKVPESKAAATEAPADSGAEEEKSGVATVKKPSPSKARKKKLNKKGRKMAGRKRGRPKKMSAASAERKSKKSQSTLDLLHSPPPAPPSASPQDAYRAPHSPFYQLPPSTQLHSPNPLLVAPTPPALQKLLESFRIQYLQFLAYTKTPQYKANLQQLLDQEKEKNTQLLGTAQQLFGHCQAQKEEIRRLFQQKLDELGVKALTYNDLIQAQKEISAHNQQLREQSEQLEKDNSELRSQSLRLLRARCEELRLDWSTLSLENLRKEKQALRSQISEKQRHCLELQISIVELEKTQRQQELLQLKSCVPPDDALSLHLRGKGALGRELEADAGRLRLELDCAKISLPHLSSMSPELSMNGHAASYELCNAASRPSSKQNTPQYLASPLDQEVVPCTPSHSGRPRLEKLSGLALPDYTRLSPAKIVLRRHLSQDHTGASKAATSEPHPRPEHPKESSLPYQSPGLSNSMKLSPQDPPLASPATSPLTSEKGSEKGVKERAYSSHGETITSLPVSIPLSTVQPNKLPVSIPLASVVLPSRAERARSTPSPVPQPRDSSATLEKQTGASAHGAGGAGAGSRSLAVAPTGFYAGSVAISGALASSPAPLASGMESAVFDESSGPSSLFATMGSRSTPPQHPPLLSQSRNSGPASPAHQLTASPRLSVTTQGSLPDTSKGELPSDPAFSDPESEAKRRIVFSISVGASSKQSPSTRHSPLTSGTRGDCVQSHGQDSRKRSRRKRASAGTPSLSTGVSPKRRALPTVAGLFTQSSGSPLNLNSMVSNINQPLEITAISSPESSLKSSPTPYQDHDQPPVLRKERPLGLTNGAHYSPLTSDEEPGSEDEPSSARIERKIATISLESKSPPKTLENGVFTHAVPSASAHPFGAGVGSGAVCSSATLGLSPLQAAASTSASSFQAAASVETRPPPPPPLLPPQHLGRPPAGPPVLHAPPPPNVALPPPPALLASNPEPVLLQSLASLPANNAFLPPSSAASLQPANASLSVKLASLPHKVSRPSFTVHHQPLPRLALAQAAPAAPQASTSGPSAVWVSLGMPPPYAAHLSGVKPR
Sequence of Histone-lysine N-methyltransferase KMT5B (Mus musculus) (Q3U8K7 whole entry): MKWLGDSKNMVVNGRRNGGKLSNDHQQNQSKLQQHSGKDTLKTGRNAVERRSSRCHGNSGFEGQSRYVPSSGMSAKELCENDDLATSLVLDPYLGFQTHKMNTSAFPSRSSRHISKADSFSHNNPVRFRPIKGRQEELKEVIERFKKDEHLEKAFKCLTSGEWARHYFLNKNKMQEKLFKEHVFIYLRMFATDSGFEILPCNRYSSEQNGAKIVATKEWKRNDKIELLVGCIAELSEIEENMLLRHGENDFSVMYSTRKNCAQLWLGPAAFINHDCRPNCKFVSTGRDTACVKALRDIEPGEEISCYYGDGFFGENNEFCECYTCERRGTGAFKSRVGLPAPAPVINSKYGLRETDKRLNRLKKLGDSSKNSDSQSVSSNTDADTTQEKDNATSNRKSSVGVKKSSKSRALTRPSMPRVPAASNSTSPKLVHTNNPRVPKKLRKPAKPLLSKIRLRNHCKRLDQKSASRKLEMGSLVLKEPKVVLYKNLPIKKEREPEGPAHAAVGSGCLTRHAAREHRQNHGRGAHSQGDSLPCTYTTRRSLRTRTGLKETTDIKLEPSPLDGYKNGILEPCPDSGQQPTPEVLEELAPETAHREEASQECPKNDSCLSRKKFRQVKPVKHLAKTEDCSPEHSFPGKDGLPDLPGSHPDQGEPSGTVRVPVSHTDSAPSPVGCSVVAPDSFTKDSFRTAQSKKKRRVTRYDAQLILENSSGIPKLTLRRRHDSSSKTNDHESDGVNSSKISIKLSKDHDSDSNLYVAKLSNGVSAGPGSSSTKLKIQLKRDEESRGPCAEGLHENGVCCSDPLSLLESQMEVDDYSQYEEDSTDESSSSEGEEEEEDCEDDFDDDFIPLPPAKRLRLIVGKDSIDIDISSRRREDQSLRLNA
Sequence of Protein arginine N-methyltransferase 3 (Mus musculus) (Q922H1 whole entry): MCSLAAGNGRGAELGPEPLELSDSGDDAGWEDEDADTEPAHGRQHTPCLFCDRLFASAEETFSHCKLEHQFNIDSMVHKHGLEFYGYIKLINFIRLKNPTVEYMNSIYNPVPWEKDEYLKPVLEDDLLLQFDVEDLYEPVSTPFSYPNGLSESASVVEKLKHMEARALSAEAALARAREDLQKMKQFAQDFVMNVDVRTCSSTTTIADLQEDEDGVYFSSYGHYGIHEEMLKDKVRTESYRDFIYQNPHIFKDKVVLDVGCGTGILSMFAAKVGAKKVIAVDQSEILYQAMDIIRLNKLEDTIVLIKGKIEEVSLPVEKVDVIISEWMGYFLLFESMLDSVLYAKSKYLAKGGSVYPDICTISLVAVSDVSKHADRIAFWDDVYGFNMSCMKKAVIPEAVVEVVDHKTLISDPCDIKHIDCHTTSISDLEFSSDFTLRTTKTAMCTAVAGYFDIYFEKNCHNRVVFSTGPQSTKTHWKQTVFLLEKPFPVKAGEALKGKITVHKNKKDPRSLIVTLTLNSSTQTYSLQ

SMILES | IC50 at 48 h [1] | viability at 48 h [2] | other results
O=C(NCC(=O)N1CCCC1)Nc1ccc2cnccc2c1 | 11 µM | 31.6% | inhibition [3]: 18.9%; inhibition [4]: 47.7%
CC(C)N(CCCNC(=O)Nc1ccc(C(C)(C)C)cc1)C[C@H]1O[C@@H](n2cc(Br)c3c(N)ncnc32)[C@H](O)[C@@H]1O | 2.3 µM | 23.9% | inhibition [5]: 4.3%; inhibition [6]: 6.64%
CCCc1cc(C)[nH]c(=O)c1CNC(=O)c1cc(-c2ccnc(N3CCN(C)CC3)c2)cc2c1cnn2C(C)C | 2.2 µM | 20.6% | inhibition [7]: < 1%; inhibition [8]: < 1%
CCc1cc(C)[nH]c(=O)c1CNC(=O)c1cc(-c2ccc(N3CCN(C(C)C)CC3)nc2)cc2c1cnn2C(C)C | 3.2 µM | 6.96% | inhibition [7]: < 1%; inhibition [8]: < 1%
Clc1cc2c(NC3CCCC3)nnc(-c3ccncc3)c2cc1Cl | 20 µM | 27.2% | inhibition [9]: < 1%; inhibition [10]: 19%
COc1cc2c(NC3CCN(C(C)C)CC3)nc(N3CCC(F)(F)CC3)nc2cc1OCCCN1CCCC1 | 1.6 µM | 4.2% | Activity (FLC clone 745): Toxic; inhibition (INH) [11]: <1%; inhibition (INH) [12]: <1%
O=C([C@@H](Cc1cccc(C(F)(F)F)c1)NS(=O)(=O)c1cc(F)c2c(c1)CCNC2)N1CCCC1 | 20 µM | 18.7% | –
CN1CCN(c2ccc(-c3cccc(CN4CCOCC4)c3)cc2NC(=O)c2c[nH]c(=O)cc2C(F)(F)F)CC1 | – | 7.57% | Activity (FLC clone 745): Toxic
Cc1cn(CCN2CCN(c3ccccc3-c3cc(C#N)cc(C(=O)NCCCN4CCCC4)c3)CC2)c2ccccc12 | 0.68 µM | 16.6% | inhibition [13]: 1.3%; inhibition [14]: 9%
COc1cc2c(NC3CCN(C(C)C)CC3)nc(C3CCCCC3)nc2cc1OCCCN1CCCC1 | 0.44 µM | 7.56% | Activity (FLC clone 745): Toxic; inhibition (INH) [11]: <1%; inhibition (INH) [12]: <1%
CCN(C(=O)CO)[C@H]1CN(/C(=N\C#N)Nc2cccc(OC(F)F)c2)N=C1c1ccc(Cl)c(Cl)c1 | 4.7 µM | 22.8% | inhibition [13]: 12.7%; inhibition [14]: 22.6%
